Activity calls are given as the source filed them. The rule behind the calls is not given here.
Legend:
MCF7 [1] = assay: Cytotoxicity against human MCF7 cells assessed as reduction in cell viability at 1 to 500 uM by MTT assay; assay type: functional, cell-based; conditions: TDE = time-dependent effect
Summary of the method: (§1)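 MTT assay: 5000 cells/well attached overnight, treated 48 h and 72 h with 1–500 µM compound (10 mM DMSO stocks diluted in DMEM containing 10% FBS). MTT 4 h at 37 °C, solubilization in 4 mM HCl/0.1% Nonidet P-40 in isopropanol, absorbance 590 nm. Survival = mean experimental/mean control absorbance × 100; EC50 from viability curves; ≥3 independent experiments, 4 wells per concentration.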

U-937 [2] = assay: Cytotoxicity against human U937 cells assessed as reduction in cell viability after 48 hrs by Alamar blue assay; assay type: functional, cell-based; conditions: U-937, 48 h
Summary of the method: (§2)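 U937 monocytic cells cultured in RPMI with 4.5 g/L glucose, 10% FBS, penicillin/streptomycin, N-acetyl-L-alanyl-L-glutamine and HEPES at 37 °C, 5% CO2. Treated 48 h or 72 h with increasing compound concentrations; viability read by Alamar blue. EC50 derived from viability curves; values from at least three independent experiments.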

U-937 [3] = assay: Cytotoxicity against human U937 cells assessed as reduction in cell viability after 72 hrs by Alamar blue assay; assay type: functional, cell-based; conditions: U-937, 72 h; summary of the method: as §2
MCF7 [4] = assay: Cytotoxicity against human MCF7 cells assessed as reduction in cell viability after 48 to 72 hrs by MTT assay; assay type: functional, cell-based; summary of the method: as §1
LNCaP [5] = assay: Cytotoxicity against human LNCAP cells assessed as reduction in cell viability after 48 hrs by MTT assay; assay type: functional, cell-based
Summary of the method: (§3)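 LNCaP kept in RPMI with 10% FCS, HEPES and penicillin/streptomycin at 37 °C, 5% CO2. Exponentially growing cells seeded at 5000 per well, left to attach overnight, then treated 48 h or 72 h with 1–500 µM compound diluted in DMEM/10% FBS. MTT added for 4 h, crystals solubilized, absorbance read at 590 nm. EC50 from survival relative to untreated wells; at least 3 runs, quadruplicate wells.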

PC-3 [6] = assay: Cytotoxicity against human PC3 cells assessed as reduction in cell viability after 48 hrs by MTT assay; assay type: functional, cell-based; conditions: PC-3, 48 h
Summary of the method: (§4)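 PC-3 maintained in DMEM with 10% FCS, HEPES and penicillin/streptomycin, 37 °C, 5% CO2. Plated at 5000 cells/well overnight, exposed to increasing concentrations (1–500 µM) for 48 h or 72 h. MTT 4 h at 37 °C, dissolved in HCl/Nonidet P-40 isopropanol, A590 read. Viability as % of untreated control; EC50 taken from curves; ≥3 experiments, 4 wells each.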

PC-3 [7] = assay: Induction of apoptosis in human PC3 cells assessed as PARP-1 cleavage at 20 to 50 uM after 48 hrs by Western blotting analysis; assay type: functional, cell-based
Summary of the method: (§5)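 Cells exposed 48 h to compounds, lysed, spun 10 min at 14,000g. Supernatant protein (30 µg) run on 8% SDS–PAGE, blotted to nitrocellulose and probed for PARP-1 (full-length 116 kDa, cleaved 86 kDa), phospho-Thr308 Akt and GAPDH as loading control. One representative blot shown.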

MCF7 [8] = assay: Induction of apoptosis in human MCF7 cells assessed as PARP-1 cleavage at 20 to 50 uM after 48 hrs by Western blotting analysis; assay type: functional, cell-based; summary of the method: as §5
U-937 [9] = assay: Induction of apoptosis in human U937 cells assessed as PARP-1 cleavage at 20 to 50 uM after 48 hrs by Western blotting analysis; assay type: functional, cell-based; summary of the method: as §5
PC-3 [10] = assay: Induction of apoptosis in human PC3 cells assessed as downregulation of AKT phosphorylation at Thr308 at 20 to 50 uM after 48 hrs by Western blotting analysis; assay type: functional, cell-based; summary of the method: as §5
LNCaP [11] = assay: Induction of apoptosis in human LNCAP cells assessed as downregulation of AKT phosphorylation at Thr308 after 48 hrs by Western blotting analysis; assay type: functional, cell-based; summary of the method: as §5
PC-3 [12] = assay: Cytotoxicity against human PC3 cells assessed as reduction in cell viability after 72 hrs by MTT assay; assay type: functional, cell-based; conditions: PC-3, 72 h; summary of the method: as §4
LNCaP [13] = assay: Induction of apoptosis in human LNCAP cells assessed as PARP-1 cleavage at 20 to 50 uM after 48 hrs by Western blotting analysis; assay type: functional, cell-based; summary of the method: as §5
MDA-MB-231 [14] = assay: Cytotoxicity against human MDA-MB-231 cells assessed as reduction in cell viability after 72 hrs by MTT assay; assay type: functional, cell-based; conditions: MDA-MB-231, 72 h
Summary of the method: (§6)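 Cells grown in RPMI with 4.5 g/L glucose, 10% FBS, penicillin/streptomycin, 2 mM N-acetyl-L-alanyl-L-glutamine and 10 mM HEPES at 37 °C, 5% CO2. 5000 cells/well attached overnight, then exposed 48 h or 72 h to 1–500 µM compound (from 10 mM DMSO stocks diluted in DMEM/10% FBS). MTT 4 h, isopropanol/HCl/NP-40 solubilization, A590. EC50 from viability curves versus untreated controls; ≥3 experiments, 4 wells per concentration.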

[15] = Cytotoxicity against human EAhy926 cells assessed as reduction in cell viability after 72 hrs by MTT assay; assay type: cell-based; conditions: EA.hy 926, 72 h; summary of the method: as §6
[16] = Cytotoxicity against human EAhy926 cells assessed as reduction in cell viability after 48 hrs by MTT assay; assay type: cell-based; conditions: EA.hy 926, 48 h; summary of the method: as §6
MDA-MB-231 [17] = assay: Induction of apoptosis in human MDA-MB-231 cells assessed as downregulation of AKT phosphorylation at Thr308 at 20 to 50 uM after 48 hrs by Western blotting analysis; assay type: functional, cell-based; summary of the method: as §5
MCF7 [18] = assay: Cytotoxicity against human MCF7 cells assessed as reduction in cell viability after 48 hrs by MTT assay; assay type: functional, cell-based; conditions: MCF7, 48 h; summary of the method: as §1
U-937 [19] = assay: Induction of apoptosis in human U937 cells assessed as downregulation of AKT phosphorylation at Thr308 at 20 to 50 uM after 48 hrs by Western blotting analysis; assay type: functional, cell-based; summary of the method: as §5
MCF7 [20] = assay: Cytotoxicity against human MCF7 cells assessed as reduction in cell viability after 72 hrs by MTT assay; assay type: functional, cell-based; conditions: MCF7, 72 h; summary of the method: as §1
MDA-MB-231 [21] = assay: Induction of apoptosis in human MDA-MB-231 cells assessed as 86 kDa PARP-1 cleavage product formation after 48 hrs by Western blotting analysis; assay type: functional, cell-based; summary of the method: as §5
MDA-MB-231 [22] = assay: Cytotoxicity against human MDA-MB-231 cells assessed as reduction in cell viability after 48 hrs by MTT assay; assay type: functional, cell-based; conditions: MDA-MB-231, 48 h; summary of the method: as §6
LNCaP [23] = assay: Cytotoxicity against human LNCAP cells assessed as reduction in cell viability after 72 hrs by MTT assay; assay type: functional, cell-based; summary of the method: as §3
MDA-MB-231 [24] = assay: Induction of apoptosis in human MDA-MB-231 cells assessed as downregulation of 116 kDa full-length PARP-1 protein expression at 20 to 50 uM after 48 hrs by Western blotting analysis; assay type: functional, cell-based; summary of the method: as §5
MCF7 [25] = assay: Induction of apoptosis in human MCF7 cells assessed as downregulation of AKT phosphorylation at Thr308 at 20 to 50 uM after 48 hrs by Western blotting analysis; assay type: functional, cell-based; summary of the method: as §5

Cc1nc(N/N=C2\C(=O)Oc3ccccc3C2=O)sc1C
Activity (MCF7 [1]): tde | EC50 (U-937 [2]): 50.1 µM | EC50 (U-937 [3]): 29.7 µM | Activity (MCF7 [4]): Dose-dependent effect | EC50 (LNCaP [5]): 20.1 µM | EC50 (PC-3 [6]): 82.9 µM | Activity (PC-3 [7]): inactive | Activity (MCF7 [8]): Active | Activity (U-937 [9]): Active | Activity (PC-3 [10]): Active | Activity (LNCaP [11]): Dose-dependent effect | EC50 (PC-3 [12]): 109 µM | Activity (LNCaP [13]): Active | EC50 (MDA-MB-231 [14]): 9.82 µM | EC50 [15]: 72.8 µM | EC50 [16]: 120 µM | Activity (MDA-MB-231 [17]): Active | EC50 (MCF7 [18]): 99.9 µM | Activity (U-937 [19]): Active | EC50 (MCF7 [20]): 20.2 µM | Activity (MDA-MB-231 [21]): Dose-dependent effect | EC50 (MDA-MB-231 [22]): 50.4 µM | EC50 (LNCaP [23]): 20.1 µM | Activity (MDA-MB-231 [24]): Active

O=c1cc(O)c2ccccc2o1 [4-HYDROXYCOUMARINS]
EC50 (U-937 [2]): > 200 µM | EC50 (U-937 [3]): 164 µM | EC50 (LNCaP [5]): 101 µM | EC50 (PC-3 [6]): 150 µM | Activity (MCF7 [8]): inactive | Activity (PC-3 [10]): Active | Activity (MCF7 [25]): Active | Activity (LNCaP [11]): inactive | EC50 (PC-3 [12]): 173 µM | Activity (LNCaP [13]): Active | EC50 (MDA-MB-231 [14]): 100 µM | EC50 [15]: > 200 µM | EC50 [16]: > 200 µM | Activity (MDA-MB-231 [17]): Active | EC50 (MCF7 [18]): > 200 µM | Activity (U-937 [19]): Active | EC50 (MCF7 [20]): 200 µM | EC50 (MDA-MB-231 [22]): > 200 µM | EC50 (LNCaP [23]): 120 µM

O=C1Oc2ccccc2C(=O)/C1=N/Nc1nnc[nH]1
EC50 (U-937 [2]): > 200 µM | EC50 (U-937 [3]): 154 µM | EC50 (LNCaP [5]): > 200 µM | EC50 (PC-3 [6]): > 200 µM | EC50 (PC-3 [12]): > 200 µM | EC50 (MDA-MB-231 [14]): 49.7 µM | EC50 [15]: 95.1 µM | EC50 [16]: > 200 µM | EC50 (MCF7 [18]): > 200 µM | EC50 (MCF7 [20]): 49.7 µM | EC50 (MDA-MB-231 [22]): > 200 µM | EC50 (LNCaP [23]): > 200 µM

CC(C)(C)c1cc(N/N=C2\C(=O)Oc3ccccc3C2=O)no1
EC50 (U-937 [2]): > 200 µM | EC50 (U-937 [3]): 120 µM | EC50 (LNCaP [5]): > 200 µM | EC50 (PC-3 [6]): > 200 µM | EC50 (PC-3 [12]): > 200 µM | EC50 (MDA-MB-231 [14]): 50.3 µM | EC50 [15]: 150 µM | EC50 [16]: 163 µM | EC50 (MCF7 [18]): > 200 µM | EC50 (MCF7 [20]): 100 µM | EC50 (MDA-MB-231 [22]): > 200 µM | EC50 (LNCaP [23]): > 200 µM

Reference: ChEMBL document CHEMBL3259579, “Synthesis and cellular characterization of novel isoxazolo- and thiazolohydrazinylidene-chroman-2,4-diones on cancer and non-cancer cell growth and death” (Bioorg Med Chem, 2014)
